The structures appear in SMILES notation. Active and inactive are the calls of the source. The rule behind the calls is not given here.

Series [1] addresses T1, Estrogen receptor (Homo sapiens) (UniProt P03372).
T1 sequence (whole entry): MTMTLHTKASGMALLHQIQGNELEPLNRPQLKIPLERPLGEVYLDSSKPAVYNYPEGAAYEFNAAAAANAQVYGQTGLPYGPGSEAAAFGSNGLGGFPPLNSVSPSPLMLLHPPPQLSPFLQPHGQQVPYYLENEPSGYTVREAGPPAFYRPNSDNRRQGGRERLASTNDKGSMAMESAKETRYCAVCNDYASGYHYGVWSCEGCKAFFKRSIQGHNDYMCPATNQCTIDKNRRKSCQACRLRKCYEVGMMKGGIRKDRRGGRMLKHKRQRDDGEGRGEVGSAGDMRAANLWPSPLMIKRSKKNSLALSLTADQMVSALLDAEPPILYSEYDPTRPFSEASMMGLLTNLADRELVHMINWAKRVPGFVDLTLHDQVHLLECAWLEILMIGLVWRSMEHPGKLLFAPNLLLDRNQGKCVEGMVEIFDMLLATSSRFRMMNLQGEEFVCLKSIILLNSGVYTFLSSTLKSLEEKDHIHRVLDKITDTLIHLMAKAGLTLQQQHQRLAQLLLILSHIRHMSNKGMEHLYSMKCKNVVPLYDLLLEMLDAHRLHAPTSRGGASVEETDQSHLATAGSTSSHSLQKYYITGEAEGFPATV
The experiment in a line: Binding affinity to human recombinant ERalpha ligand binding domain extracted from saccharomyces cerevisiae coexpressing yellow fluorescent protein assessed as relative binding affinity at 10 uM incubated for 14 to 16 hrs by fluorimetry based fluorescence microscopic analysis. As to conditions: time 14-16 hrs. In outline: (§1)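 S. cerevisiae FY250 carrying receptor LBD–EYFP fusions (human ERα, ERβ, AR; rat GR); raffinose drop-out medium, grown to OD600 ~0.6, fusion induced with 2% galactose. Compounds 10 μM (ER, AR) or 100 μM (GR), 14–16 h, 25 °C, dark; DMSO solvent control. Fluorescence at ex/em 485/538 nm, triplicate; fold change vs DMSO (normalized to 1).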

Series [2] has as its target T2, Androgen receptor (Homo sapiens) (UniProt P10275).
T2 sequence (whole entry): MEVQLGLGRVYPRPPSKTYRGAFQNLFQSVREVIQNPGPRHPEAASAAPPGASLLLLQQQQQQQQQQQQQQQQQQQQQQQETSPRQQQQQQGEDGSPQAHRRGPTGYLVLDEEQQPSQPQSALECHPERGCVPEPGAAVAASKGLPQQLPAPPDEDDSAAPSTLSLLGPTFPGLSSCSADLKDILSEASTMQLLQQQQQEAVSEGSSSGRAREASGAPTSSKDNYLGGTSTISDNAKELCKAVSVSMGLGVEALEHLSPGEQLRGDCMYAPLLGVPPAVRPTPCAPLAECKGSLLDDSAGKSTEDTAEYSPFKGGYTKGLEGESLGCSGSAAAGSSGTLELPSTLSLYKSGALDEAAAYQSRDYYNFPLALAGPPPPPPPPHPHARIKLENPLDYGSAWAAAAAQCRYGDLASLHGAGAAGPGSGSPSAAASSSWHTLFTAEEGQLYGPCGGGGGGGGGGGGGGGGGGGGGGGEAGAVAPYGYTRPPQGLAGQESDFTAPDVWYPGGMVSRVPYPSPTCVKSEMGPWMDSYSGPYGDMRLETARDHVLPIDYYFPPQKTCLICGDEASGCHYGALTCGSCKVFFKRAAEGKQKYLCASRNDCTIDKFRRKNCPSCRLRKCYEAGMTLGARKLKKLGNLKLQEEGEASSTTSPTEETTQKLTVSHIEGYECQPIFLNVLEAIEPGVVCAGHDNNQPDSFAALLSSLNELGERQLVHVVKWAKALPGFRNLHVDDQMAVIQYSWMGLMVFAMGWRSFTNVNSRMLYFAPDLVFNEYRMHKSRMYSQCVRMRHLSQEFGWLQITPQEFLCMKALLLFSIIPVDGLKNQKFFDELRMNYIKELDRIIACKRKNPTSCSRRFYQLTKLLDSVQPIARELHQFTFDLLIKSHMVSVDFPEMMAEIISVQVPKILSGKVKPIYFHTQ
The experiment in a line: Binding affinity to human recombinant androgen receptor ligand binding domain extracted from saccharomyces cerevisiae coexpressing yellow fluorescent protein assessed as relative binding affinity at 10 uM incubated for 14 to 16 hrs by fluorimetry based fluorescence microscopic analysis. As to conditions: time 14-16 hrs. The procedure, abridged:
as §1

In series [3] the target is T3, Aldo-keto reductase family 1 member C4 (Homo sapiens) (UniProt P17516).
T3 sequence (whole entry): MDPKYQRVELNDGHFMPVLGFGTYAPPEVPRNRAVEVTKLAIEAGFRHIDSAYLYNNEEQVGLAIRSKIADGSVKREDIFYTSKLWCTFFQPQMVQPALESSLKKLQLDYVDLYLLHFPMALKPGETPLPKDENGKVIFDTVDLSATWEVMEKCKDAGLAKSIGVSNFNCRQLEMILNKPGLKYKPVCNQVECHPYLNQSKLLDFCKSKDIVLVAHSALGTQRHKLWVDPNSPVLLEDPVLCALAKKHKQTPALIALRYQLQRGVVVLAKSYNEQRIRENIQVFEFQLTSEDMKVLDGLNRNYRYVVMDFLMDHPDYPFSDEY
The experiment in a line: Inhibition of N-terminal his-tagged recombinant human AKR1C4 assessed as NADPH consumption using 9,10-phenanthrenequinone as substrate at 33 uM by fluorescence spectroscopic analysis relative to control. In outline: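 N-His-tagged human AKR1C4 from E. coli BL21(DE3), purified by Ni-affinity and size exclusion. Enzyme at 160 μg/mL with 17 μM 9,10-phenanthrenequinone and 250 μM NADPH in 100 mM potassium phosphate pH 6.0, 37 °C, duplicate. Compound at 33 μM final. NADPH fluorescence (ex 340/em 460 nm) read every 30 s for 10 min; inhibition from linear slope vs uninhibited enzyme (100%).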

Series [4] deals with Estrogen receptor beta (Homo sapiens) (UniProt Q92731). Description: Binding affinity to human recombinant ERbeta ligand binding domain extracted from saccharomyces cerevisiae coexpressing yellow fluorescent protein assessed as relative binding affinity at 10 uM incubated for 14 to 16 hrs by fluorimetry based fluorescence microscopic analysis. The conditions noted are these: time 14-16 hrs. In outline: as §1

The test system of series [5] is HCT-116. Description: Cytotoxicity against human HCT-116 cells assessed as reduction in cell viability incubated for 72 hrs by resazurin assay. The conditions noted are these: HCT-116, 72 h. For orientation: Alamar Blue is a resazurin reagent that responds to reducing activity.
The test system of series [6] is Huh-7. The experiment in a line: Cytotoxicity against human Huh-7 cells assessed as reduction in cell viability incubated for 72 hrs by resazurin assay. The conditions noted are these: Huh-7, 72 h.
The test system of series [7] is MCF7. The experiment in a line: Cytotoxicity against human MCF7 cells assessed as reduction in cell viability incubated for 72 hrs by resazurin assay. As to conditions: MCF7, 72 h.
Series [8] concerns MDA-MB-231. The experiment in a line: Cytotoxicity against human MDA-MB-231 cells assessed as reduction in cell viability incubated for 72 hrs by resazurin assay. The conditions noted are these: MDA-MB-231, 72 h.
Series [9] can be described thus: Toxicity in human hTERT-BJ cells assessed as reduction in cell viability at 0.01 to 100 uM incubated for 72 hrs by resazurin assay. The class given is cell-based. The conditions noted are these: dose 0.01-100 µM. In outline:
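hTERT-immortalized BJ-5ta foreskin fibroblasts grown in high-glucose DMEM with 20% Medium 199 and 10% FBS. Exposed to 0.01–100 μM for 72 h, then 0.01 mg/mL resazurin for 2 h, fluorescence at 584 nm; n = 3; one-way ANOVA with Dunnett's test vs control.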

Sequence of Estrogen receptor beta (Homo sapiens) (Q92731 whole entry, the tested form may be a part): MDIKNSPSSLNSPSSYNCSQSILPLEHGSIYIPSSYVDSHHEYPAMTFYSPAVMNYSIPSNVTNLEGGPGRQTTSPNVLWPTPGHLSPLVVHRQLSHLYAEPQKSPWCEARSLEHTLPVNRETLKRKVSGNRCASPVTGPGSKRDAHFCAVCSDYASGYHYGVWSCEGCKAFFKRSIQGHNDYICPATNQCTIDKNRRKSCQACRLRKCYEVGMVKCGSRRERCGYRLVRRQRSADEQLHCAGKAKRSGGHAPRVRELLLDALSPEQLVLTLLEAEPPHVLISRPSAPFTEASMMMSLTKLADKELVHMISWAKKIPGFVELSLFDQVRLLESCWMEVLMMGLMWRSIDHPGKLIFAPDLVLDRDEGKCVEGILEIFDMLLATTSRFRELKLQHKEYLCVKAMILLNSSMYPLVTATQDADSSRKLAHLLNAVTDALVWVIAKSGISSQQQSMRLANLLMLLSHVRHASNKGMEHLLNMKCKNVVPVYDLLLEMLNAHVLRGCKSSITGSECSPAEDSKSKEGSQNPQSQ

As a reminder, the inhibition is the change of the read-out against control, counted positive when it falls. On to `CCn1nc2c(n1)[C@@]1(C)CC[C@H]3[C@@H](CC=C4C[C@@H](O)CC[C@@]43C)[C@@H]1C2`, for which the outcome in series [1] and in series [2] was inactive. In [3], the inhibition amounted to 2.81%.

Consider `Cn1nc2c(n1)[C@@]1(C)CC[C@H]3[C@@H](CC=C4C[C@@H](O)CC[C@@]43C)[C@@H]1C2`, for which the result in series [1] and in [2] was inactive. Moreover, the result in series [4] was Active. Besides, the inhibition in [3] was found to be 0%.

For `CC(C)Cc1ccc(C(C)C(=O)O)cc1` (configuration not stated), the inhibition in [3] turned out to be 43.9%.

Consider `CCn1nc2c(n1)[C@@]1(C)CC[C@@H]3c4ccc(OCc5ccccc5)cc4CC[C@H]3[C@@H]1C2`, for which the result in [1] and in [2] was inactive. Moreover, the inhibition in series [3] was found to be 0%.

As to `CCOC(=O)Cn1nc2c(n1)[C@@]1(C)CC[C@H]3[C@@H](CC=C4C[C@@H](O)CC[C@@]43C)[C@@H]1C2`, the result in series [1] and in [2] was inactive. The inhibition in series [3] was 0%.

`C[C@]12CC[C@H](O)CC1=CC[C@@H]1[C@@H]2CC[C@]2(C)c3nn(Cc4ccccc4)nc3C[C@@H]12`: the result in [1] and in series [2] was inactive. In addition, the inhibition in [3] worked out at 0%.

Take `Cn1nc2c(n1)[C@@]1(C)CC[C@@H]3c4ccc(OCc5ccccc5)cc4CC[C@H]3[C@@H]1C2`: the outcome in [1] and in series [2] was inactive. The inhibition in series [3] was 0%.

On to `CCCCn1nc2c(n1)[C@@]1(C)CC[C@H]3[C@@H](CC=C4C[C@@H](O)CC[C@@]43C)[C@@H]1C2`, for which the outcome in series [1] and in series [2] was inactive. Besides, the inhibition in series [3] stood at 0%.

As for `CCCCCCCCn1nc2c(n1)[C@@]1(C)CC[C@@H]3c4ccc(OCc5ccccc5)cc4CC[C@H]3[C@@H]1C2`, the outcome in series [1] and in series [2] was inactive. In addition, the inhibition in [3] was 0%.

For the compound `C[C@]12CC[C@@H]3c4ccc(OCc5ccccc5)cc4CC[C@H]3[C@@H]1Cc1nn(Cc3ccccc3)nc12`, the result in [1] and in [2] was inactive. Also, the result in series [4] was Active. Moreover, the inhibition in series [3] amounted to 0%.

One may read the IC50 as the concentration at which inhibition is half-maximal. In the case of `C[C@]12CC[C@H](O)CC1=CC[C@@H]1[C@@H]2CC[C@]2(C)c3nn(CCN)nc3C[C@@H]12`, the outcome in [1] and in series [2] was inactive. Besides, the inhibition in [3] stood at 2.29%. Moreover, the half-maximal inhibitory concentration (IC50) in series [5], in series [6], in [7] and in [8] was 22.3 µM throughout. Moreover, the Activity entry in [9] is recorded as “Toxic”.

With `CC(=O)O[C@H]1CC[C@@]2(C)C(=CC[C@@H]3[C@@H]2CC[C@]2(C)c4nn(C(C)=O)nc4C[C@@H]32)C1`, the result in series [1] and in [2] was inactive. Also, the outcome in series [4] was Active. Moreover, the inhibition in series [3] was determined as 8.32%.

The values above are taken from ChEMBL document CHEMBL6134764, “Synthesis and biological evaluation of novel D-ring fused steroidal N(2)-substituted-1,2,3-triazoles” (RSC Med Chem, 2025).
